From article PMC4610013 (Science Advances, 2015)

Key:
[1] = tested on: blood-brain barrier; test: Contrast-enhanced MRI of BBB integrity; assay type: in vivo, mouse; conditions: wild-type mice, tail-vein injection, 7-T T1-weighted MRI over 20 min, n = 4
Outline: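 Mice received targeting or nontargeting siRNA (20 μg complexed with in vivo-jetPEI in 10% glucose, 15 min at room temperature). On a 7-T small-animal MRI, scans ran before and after tail-vein 100 μl of 1:3-diluted Gd-DTPA (0.5 M stock), monitored 20 min. Settings: TR/TE 500/2.7 ms, 30° flip angle, 8 repetitions. Hippocampal bolus-chase clearance was analysed blind to treatment.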

[2] = tested on: claudin-5 and occludin; test: Tight junction protein levels after Aβ treatment; assay type: cell-based, mouse; conditions: brain endothelial cells, increasing doses, 12 hours after treatment, Western blot
Outline: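 Bend.3 mouse brain endothelial cells were grown in DMEM with 20% FCS and 2 mM sodium pyruvate at 37°C, 5% CO2. They were exposed 12 h to increasing concentrations of Aβ(1–40) peptide forms, with unmodified monomer at 0.1 to 1 μM. Cells were lysed in tris/2% SDS/10 mM DTT buffer and spun 12,000 rpm for 20 min at 4°C. Tight junction proteins were measured by Western blot densitometry, n = 3 […] per concentration.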

[3] = cited from earlier work

With `O=C([O-])CN(CCN(CC(=O)[O-])CC(=O)O)CCN(CC(=O)[O-])CC(=O)O.[Gd+3]` [Gd-DTPA, gadolinium–diethylenetriamine pentaacetic acid] as the molecule, how does the “extravasation of MRI contrast agent after claudin-5 and occludin cosuppression” value [1] read?
The value was “increased extravasation”.

With “Aβ(1–40): unmodified Aβ(1–40) monomer isolated by size exclusion chromatography” as the molecule, how does the “levels of claudin-5 and occludin protein” value [2] read?
Its value is “dose-dependent decrease”.

Which “levels of claudin-5 and occludin protein” value [2] does the source give for “Aβ(1–40)DiY: dityrosine cross-linked dimer prepared by oxidative cross-linking of Aβ(1–40)” here?
Its value is “down-regulated”.

Which propensity for aggregation [3] does the source give for Aβ(1–40)F19P here?
The propensity for aggregation was “little or no propensity for aggregation”.

What about the “levels of claudin-5 and occludin protein” value [2] of the same molecule?
Its value is “down-regulated”.
